Columns and labels:
[1] = Chemical stability of the compound in phosphate buffer at pH 8 assessed as compound remaining at 0.1 uM after 48 hrs by RP-HPLC analysis; type: physicochemical; details: read-out: Stability
In short: (§1)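 Conjugates at 0.1 µM were incubated at 37 °C in 20 mM phosphate buffer at pH 2.0, 7.0 or 8.0. Intact conjugate was measured by RP-HPLC: RP18 column, methanol/0.05 mol/l KH2PO4 pH 3.0 (60:40), 1.0 ml/min, UV 256 nm, 25 °C. Results are % remaining, mean ± SD.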

Mus musculus [2] = test: Antiinflammatory activity in Kunming mouse assessed as inhibition of xylene-induced auricle tumefaction at 25 uM/kg, tid qd for 5 days relative to control; type: functional
In short: (§2)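 Male Kunming mice (18–22 g), 10 per group, with 0.9% NaCl as the blank group. Dosing was once daily for 5 days (table footnote); the methods say t.i.d. Drug was given at molar equivalence to naproxen. 1 h after the last dose, a 7 mm xylene-soaked filter was held on the right ear for 30 s. Mice were killed 30 min later and 7 mm ear discs punched. Inhibition % = (1 − a/b)×100.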

[3] = Chemical stability of the compound in phosphate buffer at pH 2 assessed as compound remaining at 0.1 uM after 48 hrs by RP-HPLC analysis; type: physicochemical; details: read-out: Stability; in short: as §1
[4] = Chemical stability of the compound in phosphate buffer at pH 8 assessed as compound remaining at 0.1 uM after 240 hrs by RP-HPLC analysis; type: physicochemical; details: read-out: Stability; in short: as §1
HEK293 = test: Cytotoxicity against HEK293 cells assessed as cell viability at 2 to 32 ug/ml after 24 hrs by MTT assay; type: cell-based; details: human, hek293, 24 h
In short: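 HEK293 cells were seeded at 2500/well and grown 24 h before compound exposure. The figure legend gives 24 h exposure; the methods give 48 h. MTT (5 mg/ml) was then added for 2.5 h at 37 °C. Formazan was dissolved in DMSO and read at 570 nm. Viability is % of control cells, mean ± SD, n = 3.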

[5] = Chemical stability of the compound in phosphate buffer at pH 2 assessed as compound remaining at 0.1 uM after 240 hrs by RP-HPLC analysis; type: physicochemical; details: read-out: Stability; in short: as §1
Mus musculus [6] = test: Gastrointestinal toxicity in Kunming mouse assessed as ulcer index at 200 mg/kg, po after 4 hrs; type: organism-based; design: dose 200 mg/kg, route oral; details: in vivo
In short: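 Kunming mice of either sex (18–22 g), 10 per group, were fasted 24 h. A 200 mg/kg oral dose was given as a suspension in 1% methylcellulose, and mice were killed after 4 h. Stomachs were fixed 30 min in 10% formaldehyde, opened along the greater curvature and lesion lengths measured under magnification. UI = summed lesion length (mm) per group divided by 10 animals.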

[7] = Chemical stability of the compound in phosphate buffer at pH 7 assessed as compound remaining at 0.1 uM after 240 hrs by RP-HPLC analysis; type: physicochemical; details: read-out: Stability; in short: as §1
[8] = Chemical stability of the compound in phosphate buffer at pH 7 assessed as compound remaining at 0.1 uM after 48 hrs by RP-HPLC analysis; type: physicochemical; details: read-out: Stability; in short: as §1
Mus musculus [9] = test: Antiinflammatory activity in Kunming mouse assessed as inhibition of xylene-induced auricle tumefaction at 22.2 uM/kg, tid qd for 5 days relative to control; type: functional; in short: as §2

Structure (SMILES)	remaining at 48 h, 0.1 µM [1]	inhibition (INH) (Mus musculus [2])	remaining at 48 h, 0.1 µM [3]	remaining at 240 h, 0.1 µM [4]	Activity (HEK293)	remaining at 240 h, 0.1 µM [5]	UI (Mus musculus [6])	remaining at 240 h, 0.1 µM [7]	remaining at 48 h, 0.1 µM [8]	inhibition (INH) (Mus musculus [9])
COc1ccc2cc(C(C)C(=O)OCCN(CCOC(=O)C(C)c3ccc4cc(OC)ccc4c3)CCC(=O)OCCN(CCOC(=O)CCN(CCOC(=O)C(C)c3ccc4cc(OC)ccc4c3)CCOC(=O)C(C)c3ccc4cc(OC)ccc4c3)CCC(=O)OCCN(CCOC(=O)CCN(CCOC(=O)CCN(CCOC(=O)C(C)c3ccc4cc(OC)ccc4c3)CCOC(=O)C(C)c3ccc4cc(OC)ccc4c3)CCOC(=O)CCN(CCOC(=O)C(C)c3ccc4cc(OC)ccc4c3)CCOC(=O)C(C)c3ccc4cc(OC)ccc4c3)CCC(=O)OCc3ccccc3)ccc2c1 (centres undefined)	97.3%	39.62%	95.7%	79.4%	Non-toxic	72.3%	6.93	95.9%	96.2%	
COc1ccc2cc(C(C)C(=O)NCCCCC(NC(=O)C(C)c3ccc4cc(OC)ccc4c3)C(=O)NCCCCC(NC(=O)C(CCCCNC(=O)C(C)c3ccc4cc(OC)ccc4c3)NC(=O)C(C)c3ccc4cc(OC)ccc4c3)C(=O)NCCCCC(NC(=O)C(CCCCNC(=O)C(CCCCNC(=O)C(C)c3ccc4cc(OC)ccc4c3)NC(=O)C(C)c3ccc4cc(OC)ccc4c3)NC(=O)C(CCCCNC(=O)C(C)c3ccc4cc(OC)ccc4c3)NC(=O)C(C)c3ccc4cc(OC)ccc4c3)C(=O)OCc3ccccc3)ccc2c1 (centres undefined)	91.2%	48.18%	97.1%	89.4%	Non-toxic	93.1%	6.21	96.1%	97.6%	
COc1ccc2cc(C(C)C(=O)OCC(COC(=O)C(C)c3ccc4cc(OC)ccc4c3)(COC(=O)C(C)c3ccc4cc(OC)ccc4c3)NC(=O)CCC(=O)OCC(COC(=O)CCC(=O)NC(COC(=O)C(C)c3ccc4cc(OC)ccc4c3)(COC(=O)C(C)c3ccc4cc(OC)ccc4c3)COC(=O)C(C)c3ccc4cc(OC)ccc4c3)(COC(=O)CCC(=O)NC(COC(=O)C(C)c3ccc4cc(OC)ccc4c3)(COC(=O)C(C)c3ccc4cc(OC)ccc4c3)COC(=O)C(C)c3ccc4cc(OC)ccc4c3)NC(=O)OCc3ccccc3)ccc2c1 (centres undefined)	94.5%		97.2%	79.4%	Non-toxic	89.9%	5.94	98.4%	99.1%	49.64%
COc1ccc2cc([C@H](C)C(=O)O)ccc2c1 [NAPROXEN]					Non-toxic		8.26			
